For 24 molecules, Activity, IC50 and fold change (FC) results are on record in ChEMBL document CHEMBL4396922, “Identification of new aryl hydrocarbon receptor (AhR) antagonists using a zebrafish model” (Bioorg Med Chem, 2019).

Activity calls are given as the source filed them. The rule behind the calls is not given here.

The first data set is filed under the species Homo sapiens. The data set can be described thus: Ex vivo expansion of human CD34-positive blood stem/progenitor cells assessed as CD34+ cell population incubated for 5 weeks supplemented with fresh medium containing human recombinant thrombopoietin, stem cell factor, FLT-3 ligand and IL-3 by flow cytometry. Type of data set: functional.
Conditions: not given
An outline of the steps:
(§1)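 Human cord blood CD34⁺ progenitors, 5 x 10⁴ cells in DXF expansion medium with supplement and cytokine mix (TPO, SCF, flt-3 ligand, IL-3), treated with compound at seeding. Cultured 5 weeks at 37°C, 5% CO2, density kept at 5 x 10⁵–2 x 10⁶ cells/ml. Cells stained with anti-CD34-APC plus CD45RA- or Lin-FITC and counted by flow cytometry; vehicle 0.01% DMSO.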
(In general: Flow cytometry measures light scatter and fluorescence of single cells or particles in a stream.)
Turning to `COc1ccccc1C(=O)CC(=O)c1ccc(OC(C)C)cc1`, the result was inactive. Still for that read-out and setting: for `CCOc1ccccc1C(=O)CC(=O)c1ccc(OC(C)C)cc1` the value was “inactive”; for `Cc1ccccc1/N=N/c1ccc(NC(=O)c2ccnn2C)c(C)c1`, “inactive”; for `COc1ccccc1C(=O)CC(=O)c1ccc(OC(F)(F)F)cc1`, “inactive”.

The target in a further data set is T1, Aryl hydrocarbon receptor (Danio rerio, UniProt Q9YGV3).
T1 sequence (Q9YGV3 whole entry): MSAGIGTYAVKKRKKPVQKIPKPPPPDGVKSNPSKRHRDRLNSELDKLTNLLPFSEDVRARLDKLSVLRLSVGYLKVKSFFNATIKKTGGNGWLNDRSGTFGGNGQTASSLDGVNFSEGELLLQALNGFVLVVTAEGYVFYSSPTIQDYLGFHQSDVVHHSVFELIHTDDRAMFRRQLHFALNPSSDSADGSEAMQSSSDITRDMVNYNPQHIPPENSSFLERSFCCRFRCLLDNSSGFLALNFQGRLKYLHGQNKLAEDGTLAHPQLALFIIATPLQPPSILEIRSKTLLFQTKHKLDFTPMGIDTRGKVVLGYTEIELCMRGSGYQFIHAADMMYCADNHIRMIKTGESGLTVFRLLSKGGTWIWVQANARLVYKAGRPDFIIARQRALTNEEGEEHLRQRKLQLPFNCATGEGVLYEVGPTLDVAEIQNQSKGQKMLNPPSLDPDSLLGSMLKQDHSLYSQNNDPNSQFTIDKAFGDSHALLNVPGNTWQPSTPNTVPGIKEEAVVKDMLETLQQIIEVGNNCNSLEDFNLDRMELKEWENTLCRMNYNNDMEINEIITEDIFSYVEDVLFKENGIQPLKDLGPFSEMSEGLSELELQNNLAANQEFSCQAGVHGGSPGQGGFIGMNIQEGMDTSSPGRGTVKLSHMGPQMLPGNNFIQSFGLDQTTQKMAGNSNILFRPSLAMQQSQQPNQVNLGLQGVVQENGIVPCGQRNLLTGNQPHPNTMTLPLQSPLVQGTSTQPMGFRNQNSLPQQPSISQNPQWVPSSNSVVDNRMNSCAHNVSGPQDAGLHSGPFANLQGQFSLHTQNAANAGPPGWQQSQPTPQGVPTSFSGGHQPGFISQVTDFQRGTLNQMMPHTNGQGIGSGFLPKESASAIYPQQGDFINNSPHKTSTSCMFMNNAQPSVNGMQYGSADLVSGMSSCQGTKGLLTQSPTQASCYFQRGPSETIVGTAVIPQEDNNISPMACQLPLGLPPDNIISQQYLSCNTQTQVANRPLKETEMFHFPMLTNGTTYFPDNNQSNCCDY
Kind of data set: Antagonist activity at zebrafish AhR2 expressed in COS7 cells transfected with ARNT-1c, Cyp1a-firefly luciferase and pRL-TK Renilla luciferase plasmids assessed as inhibition of AhR transcriptional activity administered at 5 hrs post-transfection treated with TCDD at 1 hr post-compound treatment and measured for 10 sec after a 3 sec delay at 18 hrs post-TCDD challenge by dual luciferase reporter …. It counts as cell-based.
Conditions: not given
In general terms: A reporter such as luciferase makes a cellular process visible.
Consider `Cc1ccccc1/N=N/c1ccc(NC(=O)c2ccnn2C)c(C)c1`, for which the IC50 turned out to be 98.1 nM.

Tested on in another data set: not listed separately
The data set can be described thus: Toxicity in 30 hrs post fertilized transgenic cyp1a:EGFP zebrafish embryo. The settings on record: in vivo. It counts as ADME, Danio rerio.
Regarding `COc1ccccc1C(=O)/C=C/c1ccc(OC(F)(F)F)cc1`, the Activity entry is “Toxic”. As to `COc1ccccc1-c1cc(-c2ccc(OC(C)C)cc2)[nH]n1`, the Activity result is “Toxic”. Same read-out and setting: for `COc1ccccc1-c1cc(-c2ccc(OC(F)(F)F)cc2)[nH]n1` the value was “Toxic”.

The target of a further data set is T1, Aryl hydrocarbon receptor. The data set can be described thus: Antagonist activity at aryl hydrocarbon receptor in 30 hrs post fertilized transgenic cyp1a:EGFP zebrafish embryo assessed as receptor transcriptional activity by measuring cyp1A-mediated EGFP expression at 5 uM measured after 48 hrs by fluorescence stereomicroscopic analysis.
Conditions: not given
An outline of the steps: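 Screen format: 30 hpf Tg(cyp1a:nls-egfp) embryos, three per well in 200 µL E3 medium (pH 7.2) with 10 nM TCDD. Each compound was added singly at 5 µM in DMSO. Incubation 48 h, then EGFP scored by fluorescent stereomicroscopy.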
In the case of `COc1ccccc1-c1cc(-c2ccc(OC(F)(F)F)cc2)no1`, the Activity result was “Not Active”. Same read-out and setting: for `COc1ccccc1C(=O)/C=C/c1ccc(OC(F)(F)F)cc1` the value was “Not Active”; for `COc1ccccc1-c1cc(-c2ccc(OC(C)C)cc2)[nH]n1`, “Not Active”.

In the case of `COc1ccccc1-c1cc(-c2ccc(OC(F)(F)F)cc2)[nH]n1`, the Activity entry is “Not Active”. Still for that read-out and setting: next, `COc1ccccc1-c1cc(-c2ccc(OC(C)C)cc2)no1`: “Active”; `O=C(CC(=O)c1ccc(OC(F)(F)F)cc1)c1ccccc1`: “Not Active”. For `COc1ccccc1C(=O)CC(=O)c1ccccc1`, the Activity result is given as “Not Active”. As for `COc1ccccc1C(=O)C(C)(C)C(=O)c1ccc(OC(C)C)cc1`, the Activity result is “Not Active”. On the same count and under the same terms, next, `COc1ccc(C(=O)CC(=O)c2ccc(OC(F)(F)F)cc2)cc1`: “Not Active”; `COc1cccc(C(=O)CC(=O)c2ccc(OC(F)(F)F)cc2)c1`: “Active”. The same measure, in the same setting: next, `COc1cccc(OC)c1C(=O)CC(=O)c1ccc(OC(C)C)cc1`: “Not Active”; `CC(C)Oc1ccc(C(=O)CC(=O)c2ccccc2OC(F)(F)F)cc1`: “Not Active”. Same read-out and setting: for `COc1ccc(C(=O)CC(=O)c2ccccc2OC)cc1` the value was “Not Active”. As to `CCOc1ccc(C(=O)CC(=O)c2ccccc2OC)cc1`, the outcome was Active.

As for `COc1ccccc1C(=O)CC(=O)c1cccc(OC(F)(F)F)c1`, the outcome was Active. Take `COc1ccccc1C(=O)CC(=O)c1ccc(OCC(C)C)cc1`: the Activity entry is “Not Active”. Same read-out and setting: for `COc1ccccc1C(=O)CC(=O)c1ccc(OCc2ccccc2)cc1` the value was “Not Active”; for `COc1ccccc1-c1cc(-c2ccc(OC(C)C)cc2)ncn1`, “Active”; for `COc1cc(O)c(C(=O)CC(=O)c2ccc(OC(C)C)cc2)c(OC)c1`, “Not Active”.

The next data set is filed under the species Homo sapiens. The data set can be described thus: Ex vivo expansion of human CD34-positive blood stem/progenitor cells assessed as increase in CD34+ cell population incubated for 5 weeks supplemented with fresh medium containing human recombinant thrombopoietin, stem cell factor, FLT-3 ligand and IL-3 by flow cytometry relative to control.
Conditions: not given
It counts as functional. An outline of the steps: as §1
With `COc1ccccc1C(=O)/C=C/c1ccc(OC(C)C)cc1`, the fold change (FC) was greater than 4.

The term IC50 denotes the midpoint of a concentration-inhibition curve.
